Each structure is given as a SMILES string. In brackets after ≈: the same amount, converted by molar mass. Where only a bound is given, the exact number is not on record here.

Among the data in ChEMBL document CHEMBL3817745, “Structure-Activity Relationship for the 4(3H)-Quinazolinone Antibacterials” (J Med Chem, 2016) are MIC values, retold here.

Holding throughout (assay type): functional
The test system of one assay is Staphylococcus aureus. Description: Antibacterial activity against methicillin-susceptible Staphylococcus aureus ATCC 29213 incubated for 16 to 20 hrs by microdilution method. (In general: Broth dilution looks for growth in wells or tubes with falling amounts of substance.)
The next assay deals with Enterococcus faecium. The assay is described as follows: Antibacterial activity against Enterococcus faecium NCTC 7171 incubated for 16 to 20 hrs by microdilution method. A digest of the protocol: (§1)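 CLSI broth microdilution. 2-fold serial dilutions were made in cation-adjusted Mueller–Hinton broth, with 5% lysed horse blood added for Streptococcus strains, in triplicate. Inoculum 5×10^5 CFU/mL. Plates incubated 36 °C for 16–20 h. MIC taken as the lowest concentration visibly inhibiting growth.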

In the next assay the test system is Klebsiella pneumoniae. The assay is described as follows: Antibacterial activity against Klebsiella pneumoniae ATCC 700603 incubated for 16 to 20 hrs by microdilution method. A digest of the protocol:
as §1

For a further assay, the system named is Acinetobacter baumannii. Description: Antibacterial activity against Acinetobacter baumannii ATCC 17961 incubated for 16 to 20 hrs by microdilution method. A digest of the protocol:
as §1

The next assay relates to Pseudomonas aeruginosa. Description: Antibacterial activity against Pseudomonas aeruginosa […] incubated for 16 to 20 hrs by microdilution method. An outline of the steps: as §1
Another assay relates to Escherichia coli. Description: Antibacterial activity against Escherichia coli ATCC 25922 incubated for 16 to 20 hrs by microdilution method. A digest of the protocol:
as §1

The subject of the next assay is Klebsiella aerogenes. The assay is described as follows: Antibacterial activity against Enterobacter aerogenes ATCC 35029 incubated for 16 to 20 hrs by microdilution method. A digest of the protocol:
as §1

On to `O=c1c2ccccc2nc(/C=C/c2ccco2)n1-c1cccc(O)c1`, for which the MIC in the assay on Staphylococcus aureus was 128 µg/mL (≈ 387 µM); with Enterococcus faecium, at least 8 µg/mL; against Klebsiella pneumoniae, at least 16 µg/mL; with Acinetobacter baumannii it was at least 16 µg/mL; in the assay on Pseudomonas aeruginosa, at least 16 µg/mL; in the assay on Escherichia coli, at least 16 µg/mL. In the assay on Klebsiella aerogenes, the MIC is at least 16 µg/mL.

For the molecule `O=c1c2ccccc2nc(/C=C/c2ccc(O)cc2)n1-c1cccc(O)c1`, the minimum inhibitory concentration (MIC) against Staphylococcus aureus is above 128 µg/mL; in the assay on Enterococcus faecium it was at least 8 µg/mL; in the assay on Klebsiella pneumoniae, at least 16 µg/mL; in the assay on Acinetobacter baumannii, at least 16 µg/mL; against Pseudomonas aeruginosa, at least 16 µg/mL; with Escherichia coli, at least 16 µg/mL. The molecule also returned an MIC in the assay on Klebsiella aerogenes of at least 16 µg/mL.

Turning to `CCc1ccc(/C=C/c2nc3ccccc3c(=O)n2-c2cccc(O)c2)cc1`, the minimal inhibitory concentration (MIC) is 0.5 µg/mL (≈ 1.36 µM) in the assay with Staphylococcus aureus; at least 8 µg/mL with Enterococcus faecium; at least 16 µg/mL in the assay with Klebsiella pneumoniae; at least 16 µg/mL in the assay on Acinetobacter baumannii; at least 16 µg/mL in the assay with Pseudomonas aeruginosa; at least 16 µg/mL against Escherichia coli. The molecule also yielded an MIC against Klebsiella aerogenes of at least 16 µg/mL.

As for `O=c1c2ccccc2nc(/C=C/c2ccccc2F)n1-c1cccc(O)c1`, the minimal inhibitory concentration (MIC) is 1 µg/mL (≈ 2.79 µM) with Staphylococcus aureus; at least 8 µg/mL in the assay with Enterococcus faecium; at least 16 µg/mL against Klebsiella pneumoniae; at least 16 µg/mL against Acinetobacter baumannii; at least 16 µg/mL with Pseudomonas aeruginosa; at least 16 µg/mL against Escherichia coli. Also, the MIC in the assay with Klebsiella aerogenes is at least 16 µg/mL.

Take `C#Cc1ccc(/C=C/c2nc3ccccc3c(=O)n2-c2cccc(O)c2)cc1`: the minimum inhibitory concentration (MIC) was 0.003 µg/mL (≈ 0.00823 µM) against Staphylococcus aureus; at least 8 µg/mL in the assay with Enterococcus faecium; at least 16 µg/mL with Klebsiella pneumoniae; at least 16 µg/mL against Acinetobacter baumannii; at least 16 µg/mL in the assay with Pseudomonas aeruginosa; at least 16 µg/mL in the assay on Escherichia coli. The minimal inhibitory concentration (MIC) in the assay on Klebsiella aerogenes was at least 16 µg/mL.

As to `Cc1ccc(-c2nc3ccccc3c(=O)n2-c2cccc(O)c2)cc1`, the MIC was 128 µg/mL (≈ 390 µM) against Staphylococcus aureus; at least 8 µg/mL in the assay with Enterococcus faecium; at least 16 µg/mL in the assay on Klebsiella pneumoniae; at least 16 µg/mL in the assay with Acinetobacter baumannii; at least 16 µg/mL in the assay on Pseudomonas aeruginosa; at least 16 µg/mL against Escherichia coli. The MIC against Klebsiella aerogenes is at least 16 µg/mL.

On to `N#Cc1ccc(/C=C/c2nc3cc([N+](=O)[O-])ccc3c(=O)n2-c2cccc(C(=O)O)c2)cc1`, for which the minimal inhibitory concentration (MIC) is 64 µg/mL (≈ 146 µM) in the assay with Staphylococcus aureus; at least 8 µg/mL against Enterococcus faecium; at least 16 µg/mL against Klebsiella pneumoniae; at least 16 µg/mL against Acinetobacter baumannii; at least 16 µg/mL with Pseudomonas aeruginosa; at least 16 µg/mL with Escherichia coli. Besides, in the assay on Klebsiella aerogenes, the minimal inhibitory concentration (MIC) is at least 16 µg/mL.

With `O=c1c2ccccc2nc(/C=C/c2ccc(Cl)cc2)n1-c1cccc(O)c1`, the MIC in the assay with Staphylococcus aureus is 0.125 µg/mL (≈ 0.333 µM); in the assay with Enterococcus faecium, at least 8 µg/mL; in the assay with Klebsiella pneumoniae it was at least 16 µg/mL; against Acinetobacter baumannii, at least 16 µg/mL; in the assay on Pseudomonas aeruginosa it was at least 16 µg/mL; in the assay with Escherichia coli, at least 16 µg/mL. Besides, the minimal inhibitory concentration (MIC) in the assay with Klebsiella aerogenes is at least 16 µg/mL.

Consider `O=C(O)c1ccc(/C=C/c2nc3ccccc3c(=O)n2-c2cccc(O)c2)cc1`, for which the MIC is above 128 µg/mL with Staphylococcus aureus; at least 8 µg/mL with Enterococcus faecium; at least 16 µg/mL in the assay on Klebsiella pneumoniae; at least 16 µg/mL in the assay with Acinetobacter baumannii; at least 16 µg/mL against Pseudomonas aeruginosa; at least 16 µg/mL in the assay with Escherichia coli. This molecule also came in with a minimal inhibitory concentration (MIC) in the assay with Klebsiella aerogenes of at least 16 µg/mL.

On to `N#Cc1ccc(/C=C/c2nc3ccccc3c(=O)n2-c2cc[nH]n2)cc1`, for which the minimum inhibitory concentration (MIC) against Enterococcus faecium is at least 8 µg/mL; against Klebsiella pneumoniae, at least 16 µg/mL; against Acinetobacter baumannii, at least 16 µg/mL; in the assay on Pseudomonas aeruginosa, at least 16 µg/mL; with Escherichia coli, at least 16 µg/mL; with Klebsiella aerogenes, at least 16 µg/mL.

For `O=C(O)c1cccc(-n2c(/C=C/c3ccc(F)c(Cl)c3)nc3ccccc3c2=O)c1`, the MIC against Enterococcus faecium is at least 8 µg/mL; against Klebsiella pneumoniae it was at least 16 µg/mL; with Acinetobacter baumannii, at least 16 µg/mL; with Pseudomonas aeruginosa it was at least 16 µg/mL; with Escherichia coli, at least 16 µg/mL; against Klebsiella aerogenes, at least 16 µg/mL.

As to `CC(C)c1ccc(/C=C/c2nc3ccccc3c(=O)n2-c2cccc(O)c2)cc1`, the MIC was at least 8 µg/mL with Enterococcus faecium; at least 16 µg/mL against Klebsiella pneumoniae; at least 16 µg/mL in the assay with Acinetobacter baumannii; at least 16 µg/mL with Pseudomonas aeruginosa; at least 16 µg/mL against Escherichia coli; at least 16 µg/mL against Klebsiella aerogenes.

As for `COC(=O)Nc1cccc(-n2c(/C=C/c3ccc(C#N)cc3)nc3ccccc3c2=O)c1`, the minimal inhibitory concentration (MIC) is at least 8 µg/mL in the assay on Enterococcus faecium; at least 16 µg/mL with Klebsiella pneumoniae; at least 16 µg/mL in the assay on Acinetobacter baumannii; at least 16 µg/mL against Pseudomonas aeruginosa; at least 16 µg/mL against Escherichia coli; at least 16 µg/mL against Klebsiella aerogenes.

As to `O=c1c2ccccc2nc(/C=C/c2cccc([N+](=O)[O-])c2)n1-c1cccc(O)c1`, the minimum inhibitory concentration (MIC) was at least 8 µg/mL with Enterococcus faecium; at least 16 µg/mL against Klebsiella pneumoniae; at least 16 µg/mL in the assay on Acinetobacter baumannii; at least 16 µg/mL against Pseudomonas aeruginosa; at least 16 µg/mL with Escherichia coli; at least 16 µg/mL in the assay on Klebsiella aerogenes.

For the molecule `O=c1c2ccccc2nc(/C=C/c2ccc(F)cc2)n1-c1cccc([N+](=O)[O-])c1`, the MIC against Enterococcus faecium is at least 8 µg/mL; in the assay on Klebsiella pneumoniae, at least 16 µg/mL; against Acinetobacter baumannii, at least 16 µg/mL; in the assay with Pseudomonas aeruginosa it was at least 16 µg/mL; in the assay on Escherichia coli, at least 16 µg/mL; with Klebsiella aerogenes, at least 16 µg/mL.

Regarding `N#Cc1ccc(/C=C/c2nc3ccccc3c(=O)n2-c2cccc([N+](=O)[O-])c2)cc1`, the minimum inhibitory concentration (MIC) is at least 8 µg/mL in the assay with Enterococcus faecium; at least 16 µg/mL against Klebsiella pneumoniae; at least 16 µg/mL against Acinetobacter baumannii; at least 16 µg/mL in the assay with Pseudomonas aeruginosa; at least 16 µg/mL with Escherichia coli; at least 16 µg/mL against Klebsiella aerogenes.

For the molecule `N#Cc1ccc(/C=C/c2nc3ccncc3c(=O)n2-c2cccc(O)c2)cc1`, the minimal inhibitory concentration (MIC) was at least 8 µg/mL with Enterococcus faecium; at least 16 µg/mL against Klebsiella pneumoniae; at least 16 µg/mL against Acinetobacter baumannii; at least 16 µg/mL against Pseudomonas aeruginosa; at least 16 µg/mL in the assay on Escherichia coli; at least 16 µg/mL with Klebsiella aerogenes.

For the molecule `CC(=O)Oc1cccc(-n2c(/C=C/c3ccc([N+](=O)[O-])cc3)nc3ccccc3c2=O)c1`, the minimum inhibitory concentration (MIC) with Enterococcus faecium was at least 8 µg/mL; in the assay on Klebsiella pneumoniae, at least 16 µg/mL; with Acinetobacter baumannii it was at least 16 µg/mL; in the assay on Pseudomonas aeruginosa, at least 16 µg/mL; against Escherichia coli it was at least 16 µg/mL; in the assay on Klebsiella aerogenes, at least 16 µg/mL.

For the molecule `Nc1cccc(-n2c(/C=C/c3ccc(F)cc3)nc3ccccc3c2=O)c1`, the MIC in the assay with Enterococcus faecium is at least 8 µg/mL; with Klebsiella pneumoniae, at least 16 µg/mL; against Acinetobacter baumannii, at least 16 µg/mL; with Pseudomonas aeruginosa, at least 16 µg/mL; in the assay on Escherichia coli, at least 16 µg/mL; in the assay on Klebsiella aerogenes, at least 16 µg/mL.

Turning to `O=c1c2ccccc2nc(/C=C/c2ccc([N+](=O)[O-])cc2)n1-c1ccc(O)cc1`, the MIC with Enterococcus faecium is at least 8 µg/mL; with Klebsiella pneumoniae it was at least 16 µg/mL; against Acinetobacter baumannii, at least 16 µg/mL; in the assay with Pseudomonas aeruginosa, at least 16 µg/mL; in the assay on Escherichia coli, at least 16 µg/mL; against Klebsiella aerogenes, at least 16 µg/mL.

Regarding `O=c1c2cnccc2nc(/C=C/c2ccc(F)cc2)n1-c1cccc(O)c1`, the MIC in the assay with Enterococcus faecium was at least 8 µg/mL; with Klebsiella pneumoniae, at least 16 µg/mL; in the assay with Acinetobacter baumannii, at least 16 µg/mL; with Pseudomonas aeruginosa, at least 16 µg/mL; against Escherichia coli it was at least 16 µg/mL; with Klebsiella aerogenes it was at least 16 µg/mL.

Regarding `O=c1c2ccccc2nc(/C=C/c2ccc([N+](=O)[O-])cc2)n1-c1cccc(O)c1`, the MIC is at least 8 µg/mL against Enterococcus faecium; at least 16 µg/mL with Klebsiella pneumoniae; at least 16 µg/mL against Acinetobacter baumannii; at least 16 µg/mL against Pseudomonas aeruginosa; at least 16 µg/mL in the assay on Escherichia coli; at least 16 µg/mL against Klebsiella aerogenes.

As to `N#Cc1ccc(/C=C/c2nc3ccncc3c(=O)n2-c2cccc(C(=O)O)c2)cc1`, the MIC against Enterococcus faecium was at least 8 µg/mL; against Klebsiella pneumoniae, at least 16 µg/mL; against Acinetobacter baumannii, at least 16 µg/mL; against Pseudomonas aeruginosa, at least 16 µg/mL; with Escherichia coli it was at least 16 µg/mL; in the assay with Klebsiella aerogenes, at least 16 µg/mL.

The MIC is the lowest concentration that inhibits growth of the organism. A low value points to greater potency.
